Source: PubChem BioAssay
KCNQ1 inh – inhibitors of human KCNQ1 potassium channel; AID 2642; P51787; CHO-K1 KCNQ1, FluxOR thallium flux fluorescence; stronger effect = higher value; hit rate 1.3% among 310,000; B-score at 10 µM;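 active means compounds whose thallium flux B-score, printed positive for inhibition, exceeds three library SD while starting fluorescence stays within three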;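 further: channel opened by potassium depolarization with thallium stimulus after 20 min compound exposure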
KCNK9 inh – inhibitors of human KCNK9 two-pore domain potassium channel; Q9NPC2; HEK293 KCNK9, FluxOR thallium flux fluorescence; stronger effect = lower value; B-score at 10 µM; hit rate 1.2% among 310,000; AID 488922;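 active means ratio B-score over 3 SD below the library mean, with starting fluorescence within 5 SD of its mean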;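 further: negative B-score means less thallium flux so channel inhibition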
KCNK3 block – human KCNK3 channel inhibition, primary screen; CHO-KCNK3 thallium flux, FluxOR fluorescence; stronger effect = lower value; B-score at 10 µM; hit rate 0.84% among 340,000;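 active means B-score under library mean minus 4 SD, starting fluorescence ratio at most library mean plus 5 SD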;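 further: more negative B-score means stronger inhibition of thallium flux through KCNK3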
Kir21 inh – blocks the mouse Kir2.1 inward-rectifier potassium channel | AID 1672 | hit rate 0.85% among 310,000 | B-score at 10 µM | P35561 | HEK293-Kir2.1, FluxOR thallium flux fluorescence; stronger effect = lower value;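 active means fluorescence ratio B-score at or below minus 3 SD of library scores, with starting-brightness B-score within 2 SD, cut at about -4.2 in these data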;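 further: channel flux triggered by added potassium and thallium sulfate stimulus; B-score of peak minus minimum fluorescence over baseline after thallium stimulus; more negative B-score means stronger Kir2.1 block with less thallium influx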
Target sequence (P35561 whole entry, looked up): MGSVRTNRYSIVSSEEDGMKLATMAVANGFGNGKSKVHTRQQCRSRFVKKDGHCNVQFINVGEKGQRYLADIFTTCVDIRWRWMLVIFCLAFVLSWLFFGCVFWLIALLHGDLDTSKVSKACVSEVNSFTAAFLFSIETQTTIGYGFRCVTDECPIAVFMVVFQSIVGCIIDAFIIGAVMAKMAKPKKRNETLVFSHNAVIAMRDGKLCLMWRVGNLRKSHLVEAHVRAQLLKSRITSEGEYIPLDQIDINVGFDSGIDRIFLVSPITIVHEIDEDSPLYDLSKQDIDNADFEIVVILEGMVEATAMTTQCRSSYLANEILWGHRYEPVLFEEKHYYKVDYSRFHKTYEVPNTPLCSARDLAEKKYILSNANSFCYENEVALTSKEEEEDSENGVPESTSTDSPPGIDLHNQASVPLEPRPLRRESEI
hERG protect – hERG (human) protection from proarrhythmic block; activation (rescue from dofetilide block), less the hit threshold, % at 10 µM; Q12809; hit rate 0.51% among 310,000; CHO-hERG, FluxOR thallium flux, dofetilide IC70 present;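 active means activation above the mean of controls blocked by dofetilide plus 5 SD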;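 further: thallium influx through hERG after potassium depolarization seen as dye fluorescence rise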
KCNQ1 act – potentiates or activates the human KCNQ1 potassium channel. P51787. hit rate 0.35% among 310,000. CHO-K1 KCNQ1, thallium flux FluxOR fluorescence; stronger effect = higher value. B-score at 10 µM;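 active means fluorescence ratio B-score, a plate-corrected score, at least three library SD, with initial intensity B-score within 5 SD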
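Schedule – 37 °C overnight plating, 90-min dark dye load, 20-min compound pretreatment · System – stable KCNQ1 CHO-K1 line · Probe or stimulus – thallium- and potassium-containing depolarizing buffer · Measured by – kinetic FluxOR fluorescence, 10 s baseline plus 110 s post-stimulus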
KCNK9 inh conf – confirmation of human KCNK9 potassium channel inhibitors. shares compounds with KCNK9 inh. HEK293 KCNK9 cells, FluxOR thallium flux fluorescence. inhibition, % at 10 µM. hit rate 43% among 4,900. AID 492992;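 active means thallium signal inhibited by more than 5 SD of the compound-free buffer control wells, on both duplicate plates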;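 further: 0% = assay buffer control wells without compound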
Kir21 sel – mouse Kir2.1 off-target activity of KCNK9 modulators | shares compounds with KCNK9 inh | Kir2.1 cells, FluxOR thallium flux fluorescence | inhibition, % at 10 µM | hit rate 4% among 4,900 | AID 492993;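 active means thallium signal drop more than 5 SD beyond the mean of the no-compound control wells, seen in both duplicate plates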;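 further: signal is fluorescence rise after thallium addition divided by baseline fluorescence; plate controls were assay buffer only for no effect and full block by chlorpromazine control for full effect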
KCNK9 uninduced – second counter-screen for KCNK9 modulators: effect in non-induced cells; hit rate 40% among 4,900; inhibition, % at 10 µM; non-induced KCNK9-HEK293, FluxOR thallium flux; shares compounds with KCNK9 inh;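 active means thallium signal drop beyond 5 SD of the untreated control mean, on both duplicate plates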;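 further: plate controls were buffer only IC0 wells for no effect and SID17386958 at its maximal inhibitory level for full effect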
Active calls of the source: *; i = inactive; · = no result shown. Hits are enriched below; roughly 3.7% of the tested compounds scored in any of these assays.

SMILES	KCNQ1 inh	KCNK9 inh	KCNK3 block	Kir21 inh	hERG protect	KCNQ1 act	KCNK9 inh conf	Kir21 sel	KCNK9 uninduced
O=C(O)CSc1cccc2cccnc12	i	i	i	1	-6	i	·	·	·
O=C(O)c1cccc(-c2nc3ccccc3[nH]2)c1	i	i	i	-1.6	1	i	·	·	·
CCOC(=O)COc1cc(-n2c(=S)[nH]c3cc(OC)c(OC)cc3c2=O)c(Cl)cc1Cl	i	-13*	i	0.52	-6	16*	54%*	i	i
O=C(Cn1cc(C(F)(F)F)ccc1=O)N1CCc2ccccc21	·	·	i	·	·	·	·	·	·
CN(C)S(=O)(=O)c1cccc(NC(=S)NC23CC4CC(CC(C4)C2)C3)c1	i	i	i	-0.17	-1	i	·	·	·
COc1cc(CN2CCCC(C(=O)c3ccc4c5c(cccc35)CC4)C2)cc(OC)c1O (centres undefined)	i	i	i	-2.6	-18	i	i	i	i
O=S(=O)(c1ccc(N2CCC(c3ccc(Cl)cc3)=N2)cc1)N(CCO)CCO	i	i	i	0.44	-10	i	·	·	·
COC(=O)N/N=C/c1cc(Br)ccc1O	i	i	i	-0.16	-3	i	·	·	·
CC(=O)c1ccc(OCC(=O)N2CCCC(Nc3ccc(C)c(C)c3)C2)cc1 (centres undefined)	i	i	i	1.4	-10	i	·	·	·
COc1ccc(Cl)cc1Nc1nc(-c2sc(NC(=O)c3ccco3)nc2C)cs1	i	-11*	i	-0.61	-36	i	i	i	i
CS(=O)(=O)Nc1ccc(C2=NN(S(=O)(=O)c3ccc(F)cc3)C(c3ccco3)C2)cc1 (centres undefined)	i	-10*	i	-2	-13	i	38%*	i	i
CCc1nc2ccccc2nc1N1CCN(S(=O)(=O)c2ccc(Cl)cc2)CC1	i	i	i	0.18	-4	i	·	·	·
CCN(CC)CC#CCOC(c1ccccc1)c1ccccc1	i	i	i	-3	-22	i	·	·	·
Cc1cccc(C(=O)Nc2cc(S(=O)(=O)N3CCOCC3)ccc2N2CCCCC2)c1	·	·	i	·	·	·	·	·	·
C/C(=N/NC(N)=S)c1ccc(Br)s1	i	i	i	1.2	-8	i	·	·	·
Cc1ccc(-c2cc(-c3ccc(C)cc3O)[nH]n2)cc1	i	i	i	0.76	-4	i	·	·	·
CCC1=NN2C(=N)/C(=C\c3cccn3-c3ccc(Br)cc3)C(=O)N=C2S1	i	i	i	1.9	-8	i	·	·	·
O=C(NC(=S)Nc1ccc(Cl)cc1)c1cncc(Br)c1	i	i	i	0.48	-2	i	·	·	·
CCn1cc(C2=NC(CCSC)CO2)c2ccccc21 (centres undefined)	i	i	i	-0.35	-22	i	i	i	i
CC(C)(C)c1ccc(OCCC(=O)OCC(=O)NC(=O)NC2CCCC2)cc1	i	-9.8*	i	0.53	-11	i	i	i	i
Cc1ccc(NCc2nc3ccccc3n2CCOc2ccccc2)cc1	i	-12*	i	-0.23	-7	i	40%*	i	38%*
CN(C)NC1=CC(=[N+]2CCCC2)CC(C)(C)C1	i	i	i	0.42	-12	i	·	·	·
COc1ccc(C(=O)NC(CC(=O)O)c2cc([N+](=O)[O-])ccc2Cl)cc1 (centres undefined)	i	i	i	1.9	-4	i	·	·	·
O=C(COc1ccccc1C(=O)Nc1ccccc1)c1ccc(Br)cc1	i	-9.5*	i	0.47	-12	i	35%*	i	i
OC(CSc1c(Cl)cccc1Cl)CN1CCN(c2ccccc2F)CC1 (centres undefined)	i	i	i	-0.01	-26	i	i	i	i
